Here are results for 4 molecules from ChEMBL document CHEMBL3745654, “N-Alkylated arylsulfonamides of (aryloxy)ethyl piperidines: 5-HT(7) receptor selectivity versus multireceptor profile” (Bioorg Med Chem, 2016).

Series [1] deals with Mus musculus. Kind of series: Antidepressant-like activity in Swiss albino mouse assessed as reduction in immobility time at 0.312 to 1.25 mg/kg, ip dosed 60 mins before test measured after 6 mins by forced swim test. Format: functional, organism-based. The essentials:
(§1)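 Male Swiss albino mice (22–26 g), 7–12 per dose. Compounds dissolved in distilled water and given ip 60 min before test. Each mouse placed for 6 min in a glass cylinder with 10 cm of water at 23–25 °C. Immobility (floating with minimal movement) scored over the last 4 min by a blinded observer. One-way ANOVA with Bonferroni.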

In series [2] the test system is Mus musculus. The experiment in a line: Toxicity in Swiss albino mouse assessed as effect on spontaneous locomotor activity at 0.312 to 1.25 mg/kg, ip dosed 60 mins before test measured after 2 to 6 mins. Format: organism-based. Particulars: in vivo.
Series [3] can be described thus: Drug metabolism in mouse liver microsomes assessed as retention time of hydroxylated metabolite at 20 uM at pH 7.4 incubated for 15 mins by UPLC/MS analysis in presence of NADPH. To be noted: pH 7.4, 0.25 h. The series is classed as ADME. The essentials:
(§2)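 Compound (20 µM) incubated with mouse liver microsomes (0.2 mg/ml) in 100 mM potassium phosphate, pH 7.4, 37 °C. Reaction started with NADPH-regenerating system; blank without NADPH run in parallel. Sampling at 5, 15, 30 and 60 min (some to 120 min), in duplicate. Levallorphan internal standard; UPLC/MS quantitation. t1/2 from ln % remaining vs time.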
A general note: Liver microsomes are a subcellular fraction often used to study metabolism.

For series [4], the system named is Mus musculus. The experiment in a line: Antidepressant-like activity in ip dosed Swiss albino mouse assessed as reduction in immobility time dosed 60 mins before test measured after 6 mins by forced swim test. Particulars: read-out: MED. Format: functional. The essentials:
as §1

Series [5] relates to Mus musculus. The experiment in a line: Toxicity in Swiss albino mouse assessed as effect on spontaneous locomotor activity at 1.25 mg/kg, ip dosed 60 mins before test measured after 2 to 6 mins. Format: organism-based. Particulars: in vivo.
The subject of series [6] is Mus musculus. Kind of series: Toxicity in Swiss albino mouse assessed as effect on spontaneous locomotor activity at 1.25 to 5 mg/kg, ip dosed 60 mins before test measured after 2 to 6 mins. Particulars: in vivo. Format: organism-based.
The next series has as its target D(2) dopamine receptor (Homo sapiens, UniProt P14416). The experiment in a line: Antagonist activity at human dopamine D2L receptor expressed in HEK293 cells assessed as inhibition of dopamine-induced cAMP level at 1 uM. Format: functional, cell-based. The essentials: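 Cellular functional cAMP antagonist assay in HEK293 cells, run externally. Inhibition of control agonist response (dopamine 30 nM) measured with compound at 10^-6 M.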

For series [7], the target named is D(3) dopamine receptor (Homo sapiens) (UniProt P35462). The experiment in a line: […] human dopamine D3 receptor expressed in CHO cells assessed as inhibition of dopamine-induced cAMP level at 1 uM after 30 mins by HTRF method. Format: cell-based. On the technique in general: cAMP levels reflect the balance of adenylyl cyclase and phosphodiesterase activity.
D(3) dopamine receptor (Homo sapiens), sequence (P35462 whole entry): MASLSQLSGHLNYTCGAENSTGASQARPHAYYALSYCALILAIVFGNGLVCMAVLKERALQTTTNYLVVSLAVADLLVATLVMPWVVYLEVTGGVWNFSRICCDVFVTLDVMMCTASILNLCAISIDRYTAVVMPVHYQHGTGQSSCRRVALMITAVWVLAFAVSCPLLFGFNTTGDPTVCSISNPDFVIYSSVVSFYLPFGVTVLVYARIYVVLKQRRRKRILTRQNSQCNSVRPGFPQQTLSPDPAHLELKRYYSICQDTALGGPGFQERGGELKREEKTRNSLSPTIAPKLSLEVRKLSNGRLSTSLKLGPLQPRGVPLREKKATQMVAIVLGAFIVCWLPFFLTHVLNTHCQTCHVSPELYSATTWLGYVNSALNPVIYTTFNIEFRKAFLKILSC

Series [8] in a line: Drug metabolism in mouse liver microsomes assessed as retention time of N-dealkylated metabolite at 20 uM at pH 7.4 incubated for 15 mins by UPLC/MS analysis in presence of NADPH. The series is classed as ADME. Particulars: pH 7.4, 0.25 h. The essentials:
as §2

Series [9] addresses 5-hydroxytryptamine receptor 2A (Homo sapiens, UniProt P28223). The experiment in a line: Antagonist activity at human 5-HT2A receptor expressed in HEK293 cells assessed as inhibition of serotonin-induced inositol-1-phosphate accumulation at 1 uM after 30 mins by HTRF assay. Format: functional, cell-based. The essentials:
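Cellular functional antagonist assay in HEK293 cells stably expressing human 5-HT2A receptor, run externally. Inhibition of control agonist response (serotonin 100 nM) measured with compound at 10^-6 M.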
(Time-resolved FRET reads energy transfer from a long-lived donor to a nearby acceptor.)

Series [10] concerns Mus musculus. The experiment in a line: Antidepressant-like activity in Swiss albino mouse assessed as reduction in immobility time at 1.25 to 5 mg/kg, ip dosed 60 mins before test measured after 6 mins by forced swim test. The series is classed as functional, organism-based. The essentials: as §1

Each structure is given as a SMILES string. Calls of active or inactive are those of the source. The calls are words filed in the database; no cut-off is given here.

D(2) dopamine receptor, sequence (P14416 whole entry): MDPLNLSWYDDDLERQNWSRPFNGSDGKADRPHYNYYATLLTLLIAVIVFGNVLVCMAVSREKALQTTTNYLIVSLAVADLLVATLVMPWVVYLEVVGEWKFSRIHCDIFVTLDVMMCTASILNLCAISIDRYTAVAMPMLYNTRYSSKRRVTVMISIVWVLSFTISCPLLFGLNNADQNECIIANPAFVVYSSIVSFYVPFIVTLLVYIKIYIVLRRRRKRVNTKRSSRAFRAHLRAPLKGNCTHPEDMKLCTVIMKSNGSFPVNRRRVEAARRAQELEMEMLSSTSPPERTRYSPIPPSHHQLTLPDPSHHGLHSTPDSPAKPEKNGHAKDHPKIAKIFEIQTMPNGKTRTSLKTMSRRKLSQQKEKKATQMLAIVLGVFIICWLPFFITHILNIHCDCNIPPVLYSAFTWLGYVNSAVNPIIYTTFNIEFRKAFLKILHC
5-hydroxytryptamine receptor 2A, sequence (P28223 whole entry): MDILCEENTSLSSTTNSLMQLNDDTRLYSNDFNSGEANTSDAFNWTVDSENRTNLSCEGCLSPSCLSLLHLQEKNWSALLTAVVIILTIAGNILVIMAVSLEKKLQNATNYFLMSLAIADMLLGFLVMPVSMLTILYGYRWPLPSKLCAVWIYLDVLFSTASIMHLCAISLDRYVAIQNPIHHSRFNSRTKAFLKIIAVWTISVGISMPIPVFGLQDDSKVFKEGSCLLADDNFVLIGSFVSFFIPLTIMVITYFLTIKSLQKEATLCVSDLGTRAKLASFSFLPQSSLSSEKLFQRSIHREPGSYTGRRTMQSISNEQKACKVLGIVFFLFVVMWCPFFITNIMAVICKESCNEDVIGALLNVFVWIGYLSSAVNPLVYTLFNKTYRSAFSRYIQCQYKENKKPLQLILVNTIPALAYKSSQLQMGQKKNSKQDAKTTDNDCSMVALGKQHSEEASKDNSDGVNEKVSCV

Consider `CN(C1CCN(CCOc2ccccc2C(C)(C)C)CC1)S(=O)(=O)c1cnn(C)c1`, for which, in the series on Mus musculus [1], the result was Active. In addition, the Activity result in the series with Mus musculus [2] was “Non-toxic”. For the same molecule, in series [3], the Retention_time is given as 4.09 min.
Turning to `Cn1cc(S(=O)(=O)N(CC2CC2)C2CCN(CCOc3ccccc3C(C)(C)C)CC2)cn1`, in [3], the Retention_time was found to be 4.72 min. Besides, in the series with Mus musculus [4], the minimal effective dose amounted to 1.25 mg/kg. The Activity result with Mus musculus [5] was “Non-toxic”.
In general, inhibition refers to the percentage by which the read-out fell short of the control. `CN(C1CCN(CCOc2ccccc2-c2ccccc2)CC1)S(=O)(=O)c1cnn(C)c1`: in the series with Mus musculus [6], the Activity result is listed as “Non-toxic”. Further, the inhibition on D(2) dopamine receptor was 93%; in [7], more than 91%; in series [9], 85%. In addition, the Retention_time in series [8] turned out to be 4.64 min. Further, the outcome with Mus musculus [10] was Active.
Take `Cn1cc(S(=O)(=O)N(CC2CC2)C2CCN(CCOc3ccccc3-c3ccccc3)CC2)cn1`: the inhibition is 94% at D(2) dopamine receptor, more than 91% in series [7] and 94% in series [9]. Further, the Retention_time in series [8] was determined as 4.59 min. Further, in the series on Mus musculus [4], the minimal effective dose amounted to 1.25 mg/kg. In addition, the Activity entry in the series with Mus musculus [5] is “Non-toxic”.
